# Assay outcomes: PubChem BioAssay, several laboratories
# Most compounds without a hit are left out; they make up all but 2.4% or so of the library.
# Jurkat NFkB inh: inhibitors of the PMA/ionomycin-induced NF-kB reporter in Jurkat cells | PMA/ionomycin-induced NF-kB luciferase reporter, luminescence | 330,000 compounds, 0.53% hits | inhibition, % at 4 µM; in the data active = inhibition above about 50%
# NR2E3 ag-1: agonists of human nuclear receptor NR2E3 | GST-NR2E3/biotin-RetCOR TR-FRET, 1536-well | inhibition of corepressor binding, % at 4.78 µM | 320,000 compounds, 0.12% hits;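 active = percent inhibition above the cutoff of mean plus 3 SD of all tested compounds, set per screening campaign, cut at about 20% in these data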;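 also: 0% = DMSO wells and 100% = biotin wells as full block of FRET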
# Target sequence (Q9Y5X4 whole entry, looked up): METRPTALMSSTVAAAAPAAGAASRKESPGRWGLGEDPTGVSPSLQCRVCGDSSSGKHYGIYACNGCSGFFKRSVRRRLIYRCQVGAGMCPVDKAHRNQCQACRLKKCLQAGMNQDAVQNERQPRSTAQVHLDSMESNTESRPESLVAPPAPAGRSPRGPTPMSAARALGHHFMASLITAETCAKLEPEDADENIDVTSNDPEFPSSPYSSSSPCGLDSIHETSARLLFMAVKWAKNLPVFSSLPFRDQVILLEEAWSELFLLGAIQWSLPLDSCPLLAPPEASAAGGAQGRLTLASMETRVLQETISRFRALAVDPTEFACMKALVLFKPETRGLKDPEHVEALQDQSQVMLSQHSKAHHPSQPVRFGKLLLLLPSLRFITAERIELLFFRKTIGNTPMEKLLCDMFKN
#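 Format: 1536-well format; test system: GST-NR2E3 and biotin-RetCOR proteins; read-out basis: percent inhibition of TR-FRET ratio; timing: 5 h incubation at 4 °C; detection: time-resolved FRET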
# aDG glyco act: increases alpha dystroglycan glycosylation; activation, % at 10 µM; Pro5-aDG cells, alpha-DG glycosylation AlphaScreen (IIH6); 0% Pro5, 100% B10-LARGE cell signal; AID 624168; 360,000 compounds, 0.22% hits;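 active = activation of at least 8% versus controls, or a plate z-score of at least 8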;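 also: Pro5 are CHO cells carrying HIG-tagged alpha-DG that lacks glycosylation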
# 697 NFkB inh: inhibitors of the PMA/ionomycin-induced NF-kB reporter in 697 B cells. 697 B-cell NF-kB luciferase reporter, 16 h. AID 435022. 330,000 compounds, 0.33% hits. inhibition, % at 4 µM; in the data active = inhibition above about 35%
# MPTP inh: inhibitors of mitochondrial permeability transition pore. isolated mouse mitochondria, Ca2+ swelling absorbance, 30 min. inhibition, % at 10 µM. 360,000 compounds, 1.4% hits. AID 602449;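 active = inhibition of 50% or more, scaled per plate between neutral and stimulator controls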;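 also: 0% = DMSO wells given calcium and 100% = 1 mM EGTA wells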
# NR2E3 ag-2: agonists of human NR2E3 nuclear receptor | inhibition of corepressor binding, % at 3.98 µM | AID 602229 | CHO-S Gal4-NCOR/VP16-NR2E3 two-hybrid, luciferase | Q9Y5X4 | 360,000 compounds, 0.35% hits;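 active = inhibition above the mean of all tested compounds plus 3 SD, cut at about 70% in these data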;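 also: 0% = DMSO with NR2E3 transfected cells and 100% = cells lacking NR2E3 construct; higher means lower luciferase signal from less NR2E3 corepressor binding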
# Jurkat NFkB conf: lowers PMA/ionomycin-induced NF-kB signal in Jurkat cells | inhibition, % at 4 µM | shares compounds with Jurkat NFkB inh | 2,700 compounds, 27% hits | Jurkat NF-kB luciferase, 16 h;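 active = inhibition reaching about 45% at 4 µM in either replicate, limit read from the data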;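 also: plate controls were PMA/ionomycin stimulated DMSO wells for no effect and unstimulated DMSO wells for full effect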
# * = called active by the depositor; x = no result shown.
SMILES,Jurkat NFkB inh,NR2E3 ag-1,aDG glyco act,697 NFkB inh,MPTP inh,NR2E3 ag-2,Jurkat NFkB conf
Cc1ccc(C)c(S(=O)(=O)N2CCCOC2CNC(=O)C(=O)NCCN2CCOCC2)c1 (stereo not given),1,0,0,6,-2,-1,x
COc1cc(/C=C/[N+](=O)[O-])ccc1OCc1cccc(C(=O)O)c1,69*,x,x,-58,x,x,43
C[C@@H]1CC[C@@]2(O[C@@H](CCO)C[C@H](O)[C@H]2O)O1,-9,0,0,9,0,-1,x
Cc1nn(-c2ccccc2)c(C)c1/C=N/NC(=O)c1cc(-c2ccc(Cl)s2)[nH]n1,72*,0,0,-3,3,-31,34
Cc1c(C(=O)Nc2ccccc2)csc1-c1ccccc1,-266,0,0,6,2,-36,-195
COc1ccc(C(=O)NCCSc2ccccc2)cc1,-212,-1,0,-204,0,-146,-99
Cc1ccc(S(=O)(=O)Nc2cccc(-c3ccc4nncn4n3)c2)cc1,59*,-2,0,-8,-2,-42,48*
CCN1/C(=C/c2ccc3cc(C)ccc3[n+]2C)Sc2ccc3sccc3c21,x,x,1,x,34,66,x
CC(=O)Nc1ccc(NC(=O)Nc2cccc(Cl)c2)cc1,-28,-3,0,-1,0,-24,x
COc1ccc2[nH]c(=O)c(CN(CC3CCCO3)C(=S)Nc3ccccc3)cc2c1 (stereo not given),-4,2,1,-11,-2,-6,x
Cc1cccc(C)c1NC(=O)CCCSc1nnc(N)s1,-16,-4,0,-4,0,-60,x
CC1=CC(C)(C)N(S(=O)(=O)c2ccc(C)cc2)c2cc(C)ccc21,50*,6,0,-95,1,35,53*
COc1cccc(-c2cc(C(=O)Nc3cnn(Cc4ccc(F)cc4)c3)no2)c1,8,5,0,-14,1,-11,x
O=C(O)c1ccc(N/N=C/c2ccc3nccnc3c2)cc1,60*,-13,0,20,1,28,18
COc1ccc(S(=O)(=O)NCc2ccccn2)cc1NC(=O)c1ccc(Cl)cc1,25,-1,0,-39,0,-2,x
CC(C)N(C)S(=O)(=O)c1ccc(NC(=O)CSC(=S)N2CCCC2)cc1,9,-2,0,15,-1,-32,x
O=C(C1CC1)N(CCN(Cc1ccccc1)C(=O)C1CC1)Cc1ccccc1,16,1,0,24,2,-35,x
CCOC(=O)C(C)Oc1cccc2c(=O)n(CC(=O)NCc3ccc4c(c3)OCO4)ccc12 (stereo not given),52*,2,0,-62,-1,22,54*
N#Cc1ccccc1OCC(=O)NNC(=O)CNC(=O)c1cccc(Br)c1,1,4,0,16,0,-1,x
Cc1ccc(CNC(=O)C2CCN(c3nc(C)cc(C)n3)CC2)cc1,-4,1,0,8,1,-6,x
COc1ccc(C(=O)COC(=O)c2sc(C)nc2C)cc1Cl,19,-1,1,-16,0,8,x
COC(=O)c1ccc(C(=O)NC2CCCc3c2cnn3-c2ccccc2F)nc1 (stereo not given),56*,-2,0,-44,-1,-31,24
COC(=O)c1ccccc1NC(=O)CCn1c(=O)oc2ccccc21,7,3,0,6,-2,-47,x
Cc1ccc(C(=O)Nc2ccc(C(=O)N3CCCCC3C)cc2)cc1 (stereo not given),-4,3,0,2,1,-8,x
O=C(Nc1ccc2c(c1)OCCO2)c1cccc(Br)c1,-174,x,0,-55,0,-128,-101
SMILES,Jurkat NFkB inh,NR2E3 ag-1,aDG glyco act,697 NFkB inh,MPTP inh,NR2E3 ag-2,Jurkat NFkB conf
COc1cc(NCCCn2cnc3c(OC)ncnc32)cc(OC)c1OC,x,x,0,x,-2,-29,x
COc1cc(C(=O)NC2CCCc3c2cnn3-c2ccccc2F)cc(OC)c1OC (stereo not given),27,-1,0,-35,0,30,x
Cc1c(CCO)c(=O)n2c([nH]c3ccccc32)c1C#N,11,-3,0,8,-1,1,x
COc1ccc(NC(=S)N2CCc3ccccc3C2)cc1OC,-19,-3,0,-16,-2,-10,x
Cn1c(=O)cc(OCC(=O)NC2CCCCC2)c2ccccc21,-12,4,0,-5,-2,-10,x
CN(Cc1ccccc1)C1=CC(=[N+]2CCCC2)CC(C)(C)C1,62*,0,0,19,8,-11,59*
COc1ccc(C(C)=O)cc1COC(=O)CCNS(=O)(=O)c1ccc(C)c(C)c1,13,2,0,-10,-1,9,x
Cc1ccc(NC(=O)COC(=O)Cc2ccc(Br)cc2)cc1S(=O)(=O)N1CCOCC1,11,x,0,14,1,-12,x
O=C(NC12CC3CC(CC(C3)C1)C2)c1ccc(-c2ccc(Cl)cc2)o1,-153,1,1,-180,41,-52,-73
Fc1ccc(-n2nnc(-c3cccnc3Cl)n2)cc1,-152,0,0,-152,0,-93,-76
Cc1ccccc1/C(=N\S(=O)(=O)c1ccc(Br)cc1)Nc1ccccc1,x,x,0,x,0,5,x
CCCCCN1C=CC(=C2C(=O)c3ccccc3C2=O)C=C1,60*,3,1,-18,0,26,40
CCOc1ccc(C(=O)COC(=O)c2cc([N+](=O)[O-])ccc2N2CCOCC2)cc1,53*,-4,0,-23,-1,-34,7
CN(C)CC(CCC(CN(C)C)C(O)(c1ccccc1)c1ccccc1)C(O)(c1ccccc1)c1ccccc1 (stereo not given),65*,x,x,11,x,x,15
Cc1c(C(=O)OCCOC(C)C)[nH]c2c1C(=O)CC(c1ccco1)C2 (stereo not given),60*,5,0,-18,0,9,36
COc1ccc(CCNc2nnc(Sc3nnnn3-c3ccccc3)s2)cc1OC,77*,-6,0,-130,6,32,55*
COc1ccc(N(CC(=O)Nc2ccc(Cl)cc2)S(=O)(=O)c2c(C)n[nH]c2C)cc1,14,1,2,15,0,-30,x
O=C(Cn1nnc(-c2ccc(F)cc2)n1)NC(=O)NC1CCCCC1,x,x,0,x,2,-13,x
O=C(OCCN1C(=O)c2cccc3c(N4CCOCC4)ccc(c23)C1=O)c1ccc(Cl)cc1,64*,-2,1,-56,0,-22,37
Cc1cc(F)ccc1NCc1ccccc1[N+](=O)[O-],-1,-1,0,-3,-1,-13,x
O=C(/C=C\Nc1ccc2c(c1)OCO2)c1ccccn1,55*,1,0,-52,2,-26,-38
